Laboratory results as given in PubChem BioAssay AID588760 (Johns Hopkins Ion Channel Center, 2011).
Calls of active or inactive are those of the source.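 How the source made its calls: active means fitted dose response curve and peak inhibition of the Kir2.1 potassium channel above 30% at some dose; inactive means no dose response or no inhibition at any dose.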

target: Inward rectifier potassium channel 2 (Mus musculus) (UniProt P35561); assay: off-target blockade of inward rectifier Kir2.1 – cell-based, FluxOR thallium flux, CRC round 3, selectivity assay for KCNK9 inhibitor project, SAR follow-up (AID 588760); conditions: Kir2.1-expressing cells, 20 min; series mostly up to 30 µM
Procedure, shortened: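 Times – dye loading 90 min RT, compound 20 min RT pre-stimulus · Test system – Kir2.1-expressing HEK293 cells loaded with FluxOR thallium-sensitive dye · Probe or stimulus – potassium sulfate plus thallium sulfate stimulus, 5x stock 25/7 mM · Dosing – 10-concentration dilution series per compound · Technique – kinetic fluorescence of thallium-sensitive dye · Replication – two or more replicates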

Inward rectifier potassium channel 2 (Mus musculus), sequence (P35561 whole entry, looked up): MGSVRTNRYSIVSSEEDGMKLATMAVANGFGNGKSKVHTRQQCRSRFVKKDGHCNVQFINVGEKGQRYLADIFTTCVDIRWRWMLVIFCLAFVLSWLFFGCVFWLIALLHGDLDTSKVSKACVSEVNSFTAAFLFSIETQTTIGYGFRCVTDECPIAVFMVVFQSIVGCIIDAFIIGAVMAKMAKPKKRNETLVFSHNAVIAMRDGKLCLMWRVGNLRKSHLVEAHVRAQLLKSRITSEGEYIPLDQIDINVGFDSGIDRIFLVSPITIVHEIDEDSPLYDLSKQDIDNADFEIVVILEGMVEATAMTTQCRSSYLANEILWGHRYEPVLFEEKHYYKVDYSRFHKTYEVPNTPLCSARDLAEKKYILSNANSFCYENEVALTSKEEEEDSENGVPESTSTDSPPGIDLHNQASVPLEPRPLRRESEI

outcome, inactive:
COc1cccc(-c2n[nH]c(=S)n2C(C)C2CC3CCC2C3)c1OC (stereo not drawn)
CC(C1CC2CCC1C2)n1c(-c2cccnc2)n[nH]c1=S (stereo not drawn)
CC(C1CC2CCC1C2)n1c(-c2ccncc2)n[nH]c1=S (stereo not drawn)
